Assay outcomes from PubChem BioAssay.
Hits are enriched below; roughly 2.2% of the tested compounds scored in any of these assays.
PvdQ inh: P. aeruginosa PvdQ acylase inhibition; AID 488965; inhibition, % at 10 µM; purified PvdQ acylase, fluorescence plate reader; 0.063% of 340,000 active; in the data active means inhibition above about 30%, passing the limit was not always enough; inconclusive means no clear call, values can overlap the other calls;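 further: 0% = vehicle neutral wells and 100% = reference inhibitor wells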
ERp5 block: blocks human ERp5 reductase activity on insulin | ERp5 insulin aggregation, absorbance 650 nm, 90 min | inhibition, % at 9.99 µM | 0.05% of 350,000 active | Q15084;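 active means mean replicate inhibition above about 25%, with every replicate also reaching it, limit read from the data, passing the limit was not always enough; inconclusive means only one of those two criteria met; inactive means neither criterion met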
Target sequence (Q15084 whole entry, looked up): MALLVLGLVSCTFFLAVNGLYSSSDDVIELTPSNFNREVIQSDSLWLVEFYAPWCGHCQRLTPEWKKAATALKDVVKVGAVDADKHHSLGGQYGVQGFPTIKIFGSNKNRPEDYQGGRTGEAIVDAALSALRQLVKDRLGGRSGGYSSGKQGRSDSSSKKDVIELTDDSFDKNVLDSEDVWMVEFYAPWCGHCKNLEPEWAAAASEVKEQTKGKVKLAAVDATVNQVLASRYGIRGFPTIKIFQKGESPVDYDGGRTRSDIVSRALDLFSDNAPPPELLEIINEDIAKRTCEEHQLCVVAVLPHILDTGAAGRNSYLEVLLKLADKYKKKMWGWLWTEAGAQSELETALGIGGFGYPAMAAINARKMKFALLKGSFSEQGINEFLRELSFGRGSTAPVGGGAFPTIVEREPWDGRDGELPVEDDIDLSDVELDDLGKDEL
Ecoli rRNA inh: inhibitors of bacterial rRNA selective over humanized ribosomes. E. coli WT GFP vs humanized-ribosome RFP mutants, fluorescence, 24 h; stronger effect = lower value; DMSO median 0, no signal -100. GFP signal change (wild-type ribosome), % (concentration not given with the values). 1.6% of 350,000 active. AID 720706;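 active means significant combined selectivity score with lowered wild-type GFP, culture density cut under 30%, mutant RFP and density less affected; inactive means any of these conditions unmet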
FN deposition inh: fibronectin deposition inhibition | AH1F fibroblasts, Alexa488-fibronectin deposition fluorescence, overnight | inhibition, % at 12.6 µM | 0.086% of 350,000 active | AID 743247;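 active means mean inhibition across replicates of 30% or more, regardless of how many single replicates reach that level; inconclusive means mean under 30% yet at least half of replicates reach 30%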;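 further: positive control wells lacked labelled fibronectin entirely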
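Material: AH1F fibroblast monolayer depositing Alexa488-labelled fibronectin into matrix / Amount: 10000 AH1F cells per well / Signal: fluorescence 485/525 nm / Medium: DMEM, 2% serum / Compound: single dose, pinned / Incubation: 1 h cell adhesion before compound, then overnight fibronectin incubation / Reagent: Alexa488-FN, 24 nM final / Read-out: inhibition of fibronectin deposition signal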
Env fusion inh: blocks HIV Env-driven cell-cell fusion | 1.1% of 360,000 active | inhibition, % at 12.3 µM | HeLa-JRFL Env/CEM21 cell fusion, luciferase;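 active means mean replicate inhibition score of at least 50 and every replicate individually at or above 50; inconclusive means only one of the two criteria met; inactive means mean below 50 and not all replicates reaching 50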;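 further: 0% = plate neutral controls and 100% = maraviroc near 300 nM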
PDI turbidity: PDI (human) enzyme inhibition; PDI insulin aggregation turbidity, A650, 90 min; inhibition, % at 10 µM; 0.052% of 350,000 active; AID 588391;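 active means mean inhibition across replicates of 30% or more, whatever share of single replicates reach that level; inconclusive means mean inhibition below 30% while every single replicate reaches 30%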
Starred values were filed as active, the others as inactive; i = inactive; u = inconclusive; x = not tested or not shown; [ ] = remark or other dose.

SMILES	PvdQ inh	ERp5 block	Ecoli rRNA inh	FN deposition inh	Env fusion inh	PDI turbidity
CCOC(=O)C1=C[C@@H](C(C)(C)C)N(S(=O)(=O)c2ccc(OC)cc2)[C@H]1c1ccccc1	x	9.2	6.5	0.3	62.6*	x
C[C@@H]1CCCCO[C@H](CN(C)C(=O)Nc2ccc3c(c2)OCO3)[C@@H](C)CN([C@@H](C)CO)C(=O)c2cc(NC(=O)c3ccccc3)ccc2O1	x	-2.3	-0.6	x	-61.8[16.7 µM]	x
Cc1nnc(SCC(=O)N2c3ccccc3C(C)(c3ccccc3)CC2(C)C)s1 (stereo unspecified)	-16.8	x	x	1.7	61.6*	-0.3
CCCCN1C=CC(=C2C(=O)c3ccccc3C2=O)C=C1	0.0	2.5	-4.3	-3.4	84.0*	-2.3
C[C@@H]1CN([C@@H](C)CO)C(=O)c2cccc(NC(=O)Nc3ccc(C(F)(F)F)cc3)c2O[C@H]1CN(C)C(=O)Nc1cccc2ccccc12	x	4.0	0.0	16.0	15.0[16.7 µM]	x
Cc1noc(C)c1S(=O)(=O)N(C)C[C@H]1Oc2ccc(NC(=O)NC3CCCCC3)cc2CC(=O)N([C@H](C)CO)C[C@@H]1C	x	-8.9	0.7	-2.1	2.0[16.7 µM]	x
COc1ccc(Cl)cc1NC(=S)NNC(=O)c1cccs1	7.8	-1.2	-32.3*	-0.2	2.2	12.5
Cc1cc(C)c2c3c(c(-c4ccccc4)n2n1)c(=O)n(C)c(=O)n3C	2.5	-13.9	12.9	8.2	-18.7	-8.8
CCCCOCC1CN(CCCC)S(=O)(=O)c2c(Oc3ccc(C)cc3)cccc2O1 (stereo unspecified)	x	1.9	-2.7	-0.6	65.4*	x
CCOc1cc(/C=C2\SC(=Nc3ccccc3)N(c3ccccc3)C2=O)ccc1OCC(=O)O	-2.6	-8.1	-30.5*	-1.7	-6.2	-2.4
O=C(N[C@@H]1CC[C@@H](CC(=O)N2CCCCC2)O[C@@H]1CO)c1cccc(F)c1	x	1.2	1.8	x	-4.1[16.7 µM]	x
CSC1=C(C#N)C(c2ccccc2Cl)C2=C(N1)c1ccccc1C2=O (stereo unspecified)	-2.9	x	x	-18.1	36.9	-6.8
C[C@H](NC(=O)C[C@H]1CC[C@H](NC(=O)c2cccnc2)[C@@H](CO)O1)c1ccccc1	x	-2.8	0.2	7.1	2.4[16.7 µM]	x
CSc1ccc(CN(C)C(=O)c2cccc(S(=O)(=O)N3CCN(Cc4ccccc4)CC3)c2)cc1	5.3	14.2	-14.5	x	68.9*	-4.6
C/C(=N\NC(=S)NC1CCCCC1)c1c(F)cccc1F	-2.0	5.9	-56.4	-4.3	13.2	3.0
COCCCNC(=S)N1CCN(c2nc3ccccc3s2)CC1	-6.5	-3.5	-29.8*	-6.8	u	-1.6
COc1ccc(S(=O)(=O)Nc2ccc3c(c2)CC(=O)N([C@H](C)CO)C[C@H](C)[C@H](CN(C)S(=O)(=O)c2c(C)noc2C)O3)cc1	x	-1.3	-0.8	-0.2	56.7*[16.7 µM]	x
Cc1c(NC(=O)c2ccc3nsnc3c2)cccc1[N+](=O)[O-]	10.6	x	22.4	32.8*	5.2	-1.3
Cc1ccc(S(=O)(=O)N2C[C@H]3[C@H]4C(=O)N(Cc5ccccc5)C(=O)[C@H]4CC(=O)[C@H]3[C@@H]2c2ccccc2F)cc1	x	-0.5	4.6	-1.8	u	x
Cc1ccccc1S(=O)(=O)N1[C@H](C#N)[C@@H](c2ccccc2-c2cccc(F)c2)[C@@H]1CO	x	x	-23.6	-7.8	x	x
Cc1ccc(NC(=O)c2ccc(S(=O)(=O)N3CCCCCC3)cc2)nc1	4.8	5.2	-2.8	1.2	-11.5	-1.6
CCC(=O)N(C)C[C@@H]1Oc2cc(-c3ccccc3F)ccc2S(=O)(=O)N([C@@H](C)CO)C[C@H]1C	x	0.2	-7.0	x	-10.9[16.7 µM]	x
CSc1nnc(-c2ccc([N+](=O)[O-])cc2)o1	57.6*	-0.3	10.2	3.5	-6.2	8.8
C/C=C/c1cnc2c(c1)C(=O)N([C@@H](C)CO)C[C@@H](C)[C@H](CN(C)C(=O)c1cccc(F)c1)O2	x	1.2	-0.5	-0.6	-5.8[16.7 µM]	x
COc1cccc(OC)c1C(=O)Nc1ccc2c(c1)Cc1ccccc1-2	-18.2	-5.7	-22.9*	8.2	-1.6	-5.5
SMILES	PvdQ inh	ERp5 block	Ecoli rRNA inh	FN deposition inh	Env fusion inh	PDI turbidity
CCC(=O)N1CCN(c2ccc(NC(=O)c3ccc([N+](=O)[O-])o3)cc2Cl)CC1	4.7	2.8	-3.5	59.9*	i	1.4
CN(C)Cc1cn(CC[C@@H]2CC[C@@H](N)[C@H](CO)O2)nn1	x	-3.6	1.8	8.8	49.0[16.7 µM]	x
O=C1C(SCCO)=C(SCCO)C(=O)c2ccccc21	-7.7	4.5	-47.7	42.9*	-193.5	6.9
COc1ccc2[nH]c3c(=O)n(CCCCC(=O)NCCN4CCCC4)c(=S)[nH]c3c2c1	-1.6	1.5	-28.9*	x	x	0.2
CSc1ccccc1NC(=O)Nc1cccc(Cl)c1	21.5	2.0	-27.9*	x	x	-3.2
O=C(N/C(=C\c1ccccc1)C(=O)N1CCN(CCO)CC1)c1ccccc1	-3.1	x	x	5.1	78.6*	-0.3
O=C(N/N=C/c1cccc([N+](=O)[O-])c1O)C(O)(c1ccccc1)c1ccccc1	-8.8	-0.3	-18.4*	-0.6	19.6	3.0
COc1ccc(C(=O)Nc2ccc3c(c2)OC[C@@H](C)N(C(=O)C2CC2)C[C@@H](C)[C@H](OC)CN(C)C3=O)cc1	x	x	-1.5	-5.8	x	x
CCCCCCCCN1C(=O)[C@H](CC(=O)NCCC(C)C)C[C@@]2(C(=O)OCC)CCCC=C12	x	3.1	18.1	3.5	61.3*	x
O=C(Nc1ccc(Br)cn1)c1cccc(C(=O)Nc2ccc(Br)cn2)c1	-13.0	-2.2	7.3	-9.1	4.4	4.6
CCOc1ccc(OCc2cccc(C(=O)N3CCOCC3)c2)cc1	-5.2	x	x	0.6	83.5*	1.9
O=c1cnnc(N/N=C/c2ccc3c(c2)OCO3)[nH]1	3.4	-2.1	38.0	1.8	55.2*	-3.6
NC1=C(Cl)C(=O)c2ccc(S(N)(=O)=O)cc2C1=O	-6.8	2.5	-45.6	31.4*	62.7*	5.7
O=S(=O)(N[C@H]1CC[C@H](CCn2cc(C3CC3)nn2)O[C@H]1CO)c1ccc(Cl)cc1	x	-0.4	-2.8	-18.6	8.9[16.7 µM]	x
CCO[C@H]1OC(C(=O)N2CCN(Cc3ccccc3)CC2)=C[C@@H](c2ccccc2)[C@@H]1CCCO	-9.8	5.2	-32.0*	3.6	13.2	-1.8
CCOC(=O)Nc1sc(C)c(C)c1C(=O)OCC	7.6	-3.7	-19.9*	3.1	-1.6	-2.7
Cc1cc(/C=C(\C#N)C(=O)N2CCOCC2)c(C)n1C1CCCC1	-10.7	5.3	-22.0*	-3.4	-25.4	1.4
C[C@H]1CCCCO[C@H](CN(C)Cc2ccc(C(F)(F)F)cc2)[C@@H](C)CN([C@@H](C)CO)C(=O)c2cc(NC(=O)c3ccccc3)ccc2O1	x	-1.3	-2.2	x	59.4*[16.7 µM]	x
COc1cccc(C(=O)Nc2cccc(-c3nc4ncccc4o3)c2C)c1	-16.3	x	x	x	x	-7.1
CCCNC(=O)C[C@@H]1C[C@@H]2c3cc(NS(C)(=O)=O)ccc3O[C@@H]2[C@@H](CO)O1	x	x	2.3	-13.1	x	x
COc1cccc(CNC(=O)C[C@@H]2C=C[C@H](NC(=O)C3CCC3)[C@@H](CO)O2)c1	x	x	2.5	x	-15.7[16.7 µM]	x
